Results published in ChEMBL document CHEMBL2434958, “Identification of a novel series of orexin receptor antagonists with a distinct effect on sleep architecture for the treatment of insomnia” (J Med Chem, 2013).
Calls of active or inactive are those of the source. The rule behind the calls is not given here.

What was measured:
Orexin receptor type 2 [1] = target: T1, Orexin receptor type 2 (Homo sapiens, UniProt O43614); test: Antagonist activity at human OX2 receptor expressed in HEK cells assessed as inhibition of orexin A-induced Ca2+ accumulation after 1 hr by Fluo-4-AM staining-based FLIPR assay; format: functional, cell-based, HEK293
T1 sequence (O43614 whole entry): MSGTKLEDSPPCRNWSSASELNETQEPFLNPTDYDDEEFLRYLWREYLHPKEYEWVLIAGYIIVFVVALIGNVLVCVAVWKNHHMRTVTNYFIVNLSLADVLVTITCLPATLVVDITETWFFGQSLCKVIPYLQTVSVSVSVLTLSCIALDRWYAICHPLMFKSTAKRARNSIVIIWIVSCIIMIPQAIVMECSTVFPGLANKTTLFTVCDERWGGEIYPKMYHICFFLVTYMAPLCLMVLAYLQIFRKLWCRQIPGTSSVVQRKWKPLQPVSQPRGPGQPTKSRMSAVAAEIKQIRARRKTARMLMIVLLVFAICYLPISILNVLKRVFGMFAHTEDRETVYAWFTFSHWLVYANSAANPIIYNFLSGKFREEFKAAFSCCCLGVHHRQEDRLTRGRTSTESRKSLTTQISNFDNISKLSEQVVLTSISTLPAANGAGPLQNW
Outline: (§1)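 Recombinant CHO or HEK cells expressing human OX1R or OX2R, serum-deprived overnight in HEPES buffer pH 7.4 with 1% BSA. Cells were loaded with 2 μM Fluo4-AM plus 0.1 mM probenecid for 1 h. Compound (up to eight concentrations, usually 10⁻⁹–10⁻⁵ M) was added first, then submaximal orexin A 1 h later. Curves run in triplicate; pKi from IC50 by Cheng–Prusoff.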

[2] = target: T2, Orexin/Hypocretin receptor type 1 (Homo sapiens, UniProt O43613); test: Antagonist activity at human OX1 receptor expressed in CHO cells assessed as inhibition of orexin A-induced Ca2+ accumulation after 1 hr by Fluo-4-AM staining-based FLIPR assay; format: functional, cell-based; conditions: for pIC50: cho; outline: as §1
T2 sequence (O43613 whole entry): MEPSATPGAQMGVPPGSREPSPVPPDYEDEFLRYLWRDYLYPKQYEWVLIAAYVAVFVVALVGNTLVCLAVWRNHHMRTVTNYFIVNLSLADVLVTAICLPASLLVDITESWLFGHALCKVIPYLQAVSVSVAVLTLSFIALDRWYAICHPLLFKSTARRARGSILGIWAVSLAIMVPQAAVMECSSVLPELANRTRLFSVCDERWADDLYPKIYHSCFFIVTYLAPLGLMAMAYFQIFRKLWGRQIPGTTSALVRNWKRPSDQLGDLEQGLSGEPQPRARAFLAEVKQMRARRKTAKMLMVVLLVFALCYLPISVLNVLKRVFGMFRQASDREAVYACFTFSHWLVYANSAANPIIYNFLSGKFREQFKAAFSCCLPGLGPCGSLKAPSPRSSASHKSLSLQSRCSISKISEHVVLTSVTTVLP

Mus musculus [3] = test: Induction of sleep in C57BL/6 mouse assessed as increased rapid eye movement sleep proportion at 50 mg/kg, po measured during 1 hr by EEG/EMG analysis relative to vehicle-treated control; format: functional, organism-based; parameters: dose 50 mg/kg
Outline: (§2)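 Male C57Bl/6 mice with implanted cortical EEG screw electrodes and EMG, recovered 2 weeks, 12 h/12 h light/dark cycle. Crossover: vehicle (0.5% methylcellulose, 10 mL/kg po) on day 2, compound po on day 3, each given 5–15 min before lights-off. 23 h recordings; EEG filtered 0.3–30 Hz, EMG 5–30 Hz; 10 s epochs scored as wake, NREM or REM from EEG/EMG and infrared motility.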

Mus musculus [4] = test: Induction of sleep in C57BL/6 mouse assessed as rapid eye movement and non-rapid eye movement sleep balance at 50 mg/kg, po measured during 1 hr by EEG/EMG analysis relative to vehicle-treated control; format: functional, organism-based; parameters: dose 50 mg/kg
Outline: (§3)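 Male C57Bl/6 mice with implanted cortical EEG and EMG electrodes, 2-week recovery, 12/12 h light cycle. Vehicle (0.5% methylcellulose, 10 mL/kg po) given on day 2 and compound po on day 3, just before lights off. Recording ran 23 h. 10 s epochs scored as wake, NREM or REM from EEG/EMG plus infrared motility. Each animal served as its own vehicle control.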

Mus musculus [5] = test: Induction of sleep in C57BL/6 mouse assessed as increase in rapid eye movement at 50 mg/kg, po measured during 1 hr by EEG/EMG analysis relative to vehicle-treated control; format: functional, organism-based; parameters: dose 50 mg/kg; outline: as §3
Mus musculus [6] = test: Induction of sleep in C57BL/6 mouse assessed as increase in non-rapid eye movement at 50 mg/kg, po measured during 4 hrs by EEG/EMG analysis relative to vehicle-treated control; format: functional, organism-based; parameters: dose 50 mg/kg; outline: as §2
Mus musculus [7] = test: Effect on locomotion in C57BL/6 mouse assessed as reduction of motility at 50 mg/kg, po measured up to 4 hrs; format: functional, organism-based; parameters: dose 50 mg/kg
Outline: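 Mice habituated, then dosed orally immediately before lights-off (15:00, start of active phase); vehicle 0.5% methylcellulose in water. Inactivity = any minute with no infrared beam breaks. Per-animal difference between inactivity 15:00–19:00 post-dose and the same 4 h during habituation 24 h earlier. n = 6; one-way ANOVA with Dunnett's test versus vehicle.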

[8] = Oral bioavailability in C57BL/6 mouse blood at 3 mg/kg; format: ADME, organism-based
Outline: (§4)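 Cassette PK in male C57BL/6 mice (20–30 g), up to five test compounds plus one reference. Iv 1 mg/kg in NMP/blank plasma 10/90 v/v, 5 mL/kg, saphenous vein. Oral 3 mg/kg suspended in 0.5% w/v carboxymethylcellulose in water/Tween 80 (99.5/0.5), 10 mL/kg gavage. Blood sampled 5 min (iv) or 15 min (po) to 24 h, n = 3 per time point, measured by LC/MS/MS.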

Brain [9] = test: Fraction unbound in C57BL/6 mouse brain at 50 mg/kg, po after 1 hr by LC-MS/MS analysis; format: ADME, organism-based; parameters: dose 50 mg/kg, route oral; conditions: in vivo
Outline: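 Unbound fraction assessed in mouse brain homogenate by a slightly adapted literature method, measured separately from the dosed animals. Free brain level obtained by multiplying fraction unbound by brain concentration from the 50 mg/kg po satellite group at 60 min. Mean ± SD, n = 3.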

[10] = Drug uptake in C57BL/6 mouse blood at 50 mg/kg after 1 hr by LC-MS/MS analysis; format: ADME, organism-based; parameters: dose 50 mg/kg; conditions: read-out: Drug uptake
Outline: (§5)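 Satellite PK group: oral gavage of 50 mg/kg suspended in 0.5% w/v methylcellulose in water, 10 mL/kg. Blood and brain taken after decapitation at 15 and 60 min post-dose, n = 3 mice per time point, stored at −20 °C. Brain homogenised in 2 mM KH₂PO₄; acetonitrile quench with internal standard; LC/MS/MS against six-level calibration curve. Mean ± SD reported.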

Brain [11] = test: Drug uptake in C57BL/6 mouse brain at 50 mg/kg after 1 hr by LC-MS/MS analysis; format: ADME, organism-based; parameters: dose 50 mg/kg; conditions: in vivo; outline: as §5
Orexin receptor type 2 [12] = target: T3, Orexin receptor type 2 (Mus musculus, UniProt P58308); test: Antagonist activity at mouse OX2 receptor expressed in HEK cells assessed as inhibition of orexin A-induced Ca2+ accumulation after 1 hr by Fluo-4-AM staining-based FLIPR assay; format: functional, cell-based, HEK293
T3 sequence (P58308 whole entry): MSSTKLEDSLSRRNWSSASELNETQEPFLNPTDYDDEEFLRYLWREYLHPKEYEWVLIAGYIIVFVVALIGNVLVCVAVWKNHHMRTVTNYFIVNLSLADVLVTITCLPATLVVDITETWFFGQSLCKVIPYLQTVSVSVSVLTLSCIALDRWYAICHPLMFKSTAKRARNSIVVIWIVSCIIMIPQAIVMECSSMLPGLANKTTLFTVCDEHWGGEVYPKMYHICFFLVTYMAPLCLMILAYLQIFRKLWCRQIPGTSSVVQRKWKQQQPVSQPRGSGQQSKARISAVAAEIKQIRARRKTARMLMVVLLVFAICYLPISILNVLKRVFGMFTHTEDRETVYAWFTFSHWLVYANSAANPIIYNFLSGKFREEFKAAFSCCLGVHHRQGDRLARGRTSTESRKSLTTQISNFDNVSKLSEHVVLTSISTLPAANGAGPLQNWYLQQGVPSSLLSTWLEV

[13] = target: T4, Orexin/Hypocretin receptor type 1 (Mus musculus, UniProt P58307); test: Antagonist activity at mouse OX1 receptor expressed in CHO cells assessed as inhibition of orexin A-induced Ca2+ accumulation after 1 hr by Fluo-4-AM staining-based FLIPR assay; format: functional, cell-based
T4 sequence (P58307 whole entry): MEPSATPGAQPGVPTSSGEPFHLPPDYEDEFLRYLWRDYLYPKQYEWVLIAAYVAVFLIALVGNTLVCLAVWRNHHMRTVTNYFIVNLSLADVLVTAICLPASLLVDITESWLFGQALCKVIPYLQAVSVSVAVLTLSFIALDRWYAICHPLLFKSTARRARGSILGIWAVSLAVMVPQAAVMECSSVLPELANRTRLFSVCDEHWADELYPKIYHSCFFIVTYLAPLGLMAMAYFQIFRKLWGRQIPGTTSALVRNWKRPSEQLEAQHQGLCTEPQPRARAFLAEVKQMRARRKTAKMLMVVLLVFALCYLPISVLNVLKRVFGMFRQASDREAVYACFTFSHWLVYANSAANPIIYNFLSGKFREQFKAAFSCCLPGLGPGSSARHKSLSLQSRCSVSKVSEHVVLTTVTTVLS

[14] = Ratio of drug level in brain to blood in C57BL/6 mouse at 3 mg/kg, po after 15 mins; format: ADME, organism-based; parameters: dose 3 mg/kg, route oral
Outline: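 Male C57BL/6 mice (20–30 g), cassette dosing of up to five compounds plus a reference. Blood and brain collected 15 min post-dose, n = 3. Brain homogenised in 2 mM KH2PO4 and extracted with acetonitrile. LC/MS/MS quantitation; mean brain/blood ratio.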

[15] = AUC (infinity) in C57BL/6 mouse blood at 3 mg/kg, po; format: ADME, organism-based; parameters: time infinity, dose 3 mg/kg, route oral; outline: as §4
[16] = Cmax in C57BL/6 mouse blood at 3 mg/kg, po; format: ADME, organism-based; parameters: dose 3 mg/kg, route oral; outline: as §4
[17] = Total blood clearance in C57BL/6 mouse at 1 mg/kg, iv; format: ADME, organism-based; parameters: dose 1 mg/kg, route intravenous; outline: as §4
[18] = Volume of distribution at steady state in C57BL/6 mouse at 1 mg/kg, iv; format: ADME, organism-based; parameters: dose 1 mg/kg, route intravenous; conditions: in vivo, read-out: Vdss; outline: as §4
Mus musculus [19] = test: Induction of sleep in C57BL/6 mouse assessed as increase in total sleep time at 50 mg/kg, po measured during first 4 hrs by EEG/EMG analysis relative to vehicle-treated control

## O=C1CCCC2(CCN(c3cnc4ccccc4n3)CC2)N1Cc1ccccc1
Orexin receptor type 2 [1]
  Ki: 0.589 µM
[2]
  Ki: 1.48 µM

## O=C1N(Cc2ccccc2)CCCC12CCN(c1cnc3ccccc3n1)CC2
Orexin receptor type 2 [1]
  Ki: 0.182 µM
[2]
  Ki: 1.55 µM

## Cc1ccc(C)c(CN2C(=O)CCCC23CCN(c2cnc4ccccc4n2)CC3)c1
Orexin receptor type 2 [1]
  Ki: 0.0129 µM
[2]
  Ki: 0.0589 µM

## O=C1N(Cc2c[nH]c3ccccc23)CCCC12CCN(c1cnccn1)CC2
Orexin receptor type 2 [1]
  Ki: 0.309 µM
[2]
  pIC50: > 5

## Cc1cc(C)nc(N2CCC3(CCCN(Cc4cn(C)c5ccccc45)C3=O)CC2)n1
Orexin receptor type 2 [1]
  Ki: 0.0209 µM
[2]
  Ki: 1.45 µM

## O=C1N(Cc2c[nH]c3ccccc23)CCCC12CCN(c1ncccn1)CC2
Orexin receptor type 2 [1]
  Ki: 0.55 µM
[2]
  pIC50: > 5

## O=C1N(Cc2cccc3[nH]ccc23)CCCC12CCN(c1cnc3ccccc3n1)CC2
Orexin receptor type 2 [1]
  Ki: 0.0776 µM
[2]
  Ki: 0.55 µM

## O=C1N(Cc2c[nH]c3ccccc23)CCCC12CCN(c1cnc3ccccc3n1)CC2
Orexin receptor type 2 [1]
  Ki: 0.0617 µM
[2]
  Ki: 0.288 µM

## COc1ccnc(N2CCC3(CCCN(Cc4c[nH]c5ccccc45)C3=O)CC2)n1
Mus musculus [3]
  Activity: Active
Mus musculus [4]
  Activity: inactive
Mus musculus [5]
  Activity: inactive
Mus musculus [6]
  Activity: Active
Mus musculus [7]
  Activity: Active
[8]
  bioavailability: 47%
Brain [9]
  Fu: 0.61%
[10]
  concentration at 1 h: 6.91 µM
Brain [11]
  Drug uptake: 8778 pmol/g
Orexin receptor type 2 [12]
  Ki: 0.0589 µM
[13]
  Ki: 0.457 µM
[14]
  Kp at 0.25 h: 1.1
[15]
  AUC(0-inf): 2090 nM·h
[16]
  Cmax: 0.864 µM
[17]
  clearance: 1.68 L/h/kg
[18]
  Vd: 1.6 L/kg
Mus musculus [19]
  Activity: Active

## Cc1cc(C)nc(N2CCC3(CCCN(Cc4c[nH]c5ncccc45)C3=O)CC2)n1
Orexin receptor type 2 [1]
  Ki: 0.0162 µM
[2]
  Ki: 1.32 µM

## COc1ccc2[nH]cc(CN3CCCC4(CCN(c5nc(C)cc(C)n5)CC4)C3=O)c2c1
Orexin receptor type 2 [1]
  Ki: 0.000166 µM
[2]
  Ki: 0.0204 µM

## Cc1cc(C)nc(N2CCC3(CCCN(Cc4c[nH]c5ccccc45)C3=O)CC2)n1
Orexin receptor type 2 [1]
  Ki: 0.00692 µM
[2]
  Ki: 0.661 µM
